Assay results of several laboratories.
HTR1A: 5-hydroxytryptamine receptor 1A (HTR1A, Homo sapiens, UniProt P08908)
IKBKB: Inhibitor of nuclear factor kappa-B kinase subunit beta (IKBKB, Homo sapiens, UniProt O14920)
AChE: AChE (Phlebotomus papatasi, UniProt M1F887)
M-phase phosphoprotein 8 chromodomain: M-phase phosphoprotein 8, chromodomain (Homo sapiens, UniProt Q99549)

For `C=C(C)[C@@H]1CCC(C)=C[C@H]1c1c(O)cc(CCCCC)cc1O`, the IC50 was 2450 nM (G-protein coupled receptor 52 (GPR52, Homo sapiens, UniProt Q9Y2T5); cAMP, antagonist).
`CC(CCc1ccccc1)NC(C)C(O)c1ccc(O)cc1` (centres unmarked) gave an IC50 of 3380 nM (HTR1A; ligand displacement, radioligand).
`COCCOCOc1cc(OCc2cc(F)cc(F)c2)c(C(=O)/C=C/c2ccc(C(=O)O)cc2)cc1C12CC3CC(CC(C3)C1)C2` has an IC50 of 1830 nM (IKBKB; enzyme activity, inhibitor, TR-FRET).
With `COc1ncccc1-c1cnn2ccc(N3CCN(C(=O)OC(C)C)CC3)nc12` the IC50 was greater than 30000 nM (Alpha-2C adrenergic receptor (ADRA2C, Homo sapiens, UniProt P18825); cell-free assay).
The IC50 of `O=C(CCCc1ccc(N(CCCl)CCCl)cc1)NCCC1CCN(CCOc2ccc(Oc3c(-c4ccc(O)cc4)sc4cc(O)ccc34)cc2)CC1` is reported as 37 nM (Estrogen receptor (ESR1, Homo sapiens, UniProt P03372); ligand displacement, radioligand).
For `CCOP(=O)(OCC)Oc1ccc2c(C)c(Cl)c(=O)oc2c1`, the IC50 was 430 nM (AChE; enzyme activity, inhibitor).
The IC50 of `CCN(CCCC[C@H](NC(=O)[C@H](CC(C)C)NC(=O)[C@H](C)NC(=O)[C@H](Cc1ccccc1)NC(=O)c1ccc(N)c(Br)c1)C(=O)N[C@@H](CO)C(N)=O)C(C)C` is reported as 400 nM (M-phase phosphoprotein 8 chromodomain; cell-free assay, TR-FRET).
For `COCCOCOc1cc(OCc2ccc(Br)cc2)c(C(=O)/C=C/c2ccc(C(=O)O)cc2)cc1C12CC3CC(CC(C3)C1)C2`, the IC50 was 2730 nM (IKBKB; enzyme activity, inhibitor, TR-FRET).
For `CNC(=O)Oc1cccc2c1OC(C)(C)O2`, the IC50 was 15 nM (AChE; enzyme activity, inhibitor).
`CCN(CCCC[C@H](NC(=O)[C@H](CC(C)C)NC(=O)[C@H](C)NC(=O)[C@H](Cc1ccccc1)NC(=O)c1cccnc1)C(=O)N[C@@H](CO)C(N)=O)C(C)C` has an IC50 of 2200 nM (M-phase phosphoprotein 8 chromodomain; cell-free assay, TR-FRET).
With `CCCCCNC(=N)N/N=C/c1c[nH]c2ccc(OC)cc12` the IC50 was 870 nM (HTR1A; calcium signal, antagonist).
With `CCN(CCCC[C@H](NC(=O)[C@H](Cc1ccccc1)NC(=O)[C@H](C)NC(=O)[C@H](Cc1ccccc1)NC(=O)c1cccnc1)C(=O)N[C@@H](CO)C(N)=O)C(C)C` the IC50 was 550 nM (M-phase phosphoprotein 8 chromodomain; cell-free assay, TR-FRET).
With `O=c1c2ccccc2[se]n1-c1ccccc1` the IC50 was 2000 nM (Leucine-rich repeat serine/threonine-protein kinase 2 (LRRK2, Homo sapiens, UniProt Q5S007); enzyme activity, inhibitor, radiometric).
`CNC(=O)Oc1cccc2c1OC(C)(C)C2` gave an IC50 of 8 nM (AChE; enzyme activity, inhibitor).
`CCN(CCCC[C@H](NC(=O)[C@H](CC(C)C)NC(=O)[C@H](C)NC(=O)[C@H](Cc1ccccc1)NC(=O)c1ccc(NC)cc1)C(=O)N[C@@H](CO)C(N)=O)C(C)C` has an IC50 of 4400 nM (M-phase phosphoprotein 8 chromodomain; cell-free assay, TR-FRET).
`CNC(=O)Oc1cccc2ccccc12` has an IC50 of 167 nM (AChE; enzyme activity, inhibitor).
The IC50 of `CCN(CCCC[C@H](NC(=O)[C@H](CC(C)C)NC(=O)[C@H](C)NC(=O)[C@H](Cc1ccccc1)NC(=O)c1ccc(N)cc1)C(=O)N[C@@H](CO)C(N)=O)C(C)C` is reported as 1800 nM (M-phase phosphoprotein 8 chromodomain; cell-free assay, TR-FRET).
